target: T1, UniProt Q8VGZ2; conditions: stereoisomer not certain
T1 sequence (whole entry): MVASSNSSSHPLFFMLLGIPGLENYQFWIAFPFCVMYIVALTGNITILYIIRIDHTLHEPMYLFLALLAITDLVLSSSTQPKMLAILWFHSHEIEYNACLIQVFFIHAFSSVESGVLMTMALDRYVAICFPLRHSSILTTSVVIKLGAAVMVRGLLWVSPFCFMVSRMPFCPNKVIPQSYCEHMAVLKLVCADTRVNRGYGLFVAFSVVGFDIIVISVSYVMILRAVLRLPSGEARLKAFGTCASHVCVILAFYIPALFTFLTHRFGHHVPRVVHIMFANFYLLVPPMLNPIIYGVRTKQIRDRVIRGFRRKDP
In short: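 Each receptor–molecule pair is labelled responsive or non-responsive (inactive) according to whether the original authors judged the measured signal statistically different from baseline. The data were taken from the main text and supplementary material of published papers and checked for typos and inconsistencies. Assay methods differed by source, with transient luciferase assays in mammalian cell lines being common.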
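Also: active if original authors judged signal statistically different from baseline.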

| Compound | odorant receptor agonist call |
| --- | --- |
| CCCCCCCCCCOC(C)=O | inactive |
| COC(OC)c1ccccc1 | inactive |
| C=C(C)C1CCC2(C)OC2C1 (centres undefined) | inactive |
| CCCCCOC(=O)CCC | inactive |
| CCc1ccc(O)cc1 | inactive |
| Cc1c(C)c(C)c(C=O)c(C)c1C | inactive |
| CCCCCC(C)O (centres undefined) | inactive |
| c1ccc2ncccc2c1 | inactive |
| CCSCC | inactive |
| CC(C)CCN | inactive |
| CC1(C)CC(=O)CC(=O)C1 | inactive |
| CC(=O)OC1(C)CCC23CC1C(C)(C)C2CCC3C (centres undefined) | active |
| CC(C)=C1CCC(C)CC1=O (centres undefined) | inactive |
| COc1nccnc1C(C)C | inactive |
| CNc1ccccc1C(=O)OC | inactive |
| CSSCc1ccco1 | inactive |
| Cc1ccc(OC(=O)C(C)C)cc1 | inactive |
| O=C(O)CCCCCCCCC(=O)O | inactive |
| COc1cnccn1 | inactive |
| COc1ccccc1 | inactive |
| OCCCCCCCCCO | inactive |
| C=C(C)C1CC=C(C)CC1 (centres undefined) | inactive |
| COc1nccnc1C | inactive |
| CC(CC=O)CCCC(C)(C)O (centres undefined) | inactive |
